Only some compounds are listed: those with a hit (about 3.3% of all), similar ones and a draw of the others.
ABCB1 inh = ABCB1 efflux pump inhibitors, primary screen, cell-based, multiplex, flow cytometry, ABCG2 counter-screen; CCRF-Adr cells, JC-1 efflux; actives 0.067% (n = 190,000); inhibition, % at 6.6 µM; AID 1326, 2008; ATP-dependent translocase ABCB1 (Homo sapiens), P08183; in the data active = inhibition above about 40%;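 note: higher value means more JC-1 retained so stronger ABCB1 efflux block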
PMI activator = activators of human PMI, primary screen, biochemical, fluorescence intensity, near-Km mannose 6-phosphate; actives 0.005% (n = 190,000); Mannose-6-phosphate isomerase (Homo sapiens), P34949; activation factor at 20 µM; purified human PMI, coupled resazurin fluorescence, 20 min; hits give high values; 1 = vehicle control, 0 substrate-free wells;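 active = activation factor of 2 or more at 20 µM, relative to plate controls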
ROMK primary = ROMK potassium channel modulators, primary screen, cell-based, thallium flux, MLSMR library; Tet-inducible ROMK, thallium flux fluorescence; actives lie on both sides; B-score at 10 µM; actives 2% (n = 130,000); AID 1918, 2009;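 active = signal ratio slope over the read window, or its plate-corrected B-score, at least 3 SD from the plate mean, either direction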;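 note: B-score of the F/F0 ratio slope over 7 to 12 s after thallium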
Cl transport mod = KCC2 cotransporter modulators, thallium flux, primary screen, cell-based, HEK293 KCC2, FluoZin-2 fluorescence, MLSMR | actives 2.2% (n = 190,000) | KCC2 cells, thallium flux FluoZin-2 fluorescence | Solute carrier family 12 member 5 (Homo sapiens), Q9H2X9 | B-score of Tl+ flux slope (higher = more flux/activation; lower = inhibition) at 10 µM;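 active = thallium flux slope and its plate-corrected score both differing from the plate sample mean at a set confidence after two filtering rounds, in either direction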;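 note: slope of fluorescence scaled to starting intensity during 10 to 20 s after thallium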
ABCG2 inh = ABCG2 efflux pump inhibitors, primary screen, multiplex with ABCB1, IgMXP3 cells, flow cytometry | Broad substrate specificity ATP-binding cassette transporter ABCG2 (Homo sapiens), Q9UNQ0 | JC-1 efflux | inhibition, % at 6.6 µM | actives 0.1% (n = 190,000) | AID 1325, 2008;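 active = inhibition above 80%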
Target sequence (Q9UNQ0 whole entry, looked up): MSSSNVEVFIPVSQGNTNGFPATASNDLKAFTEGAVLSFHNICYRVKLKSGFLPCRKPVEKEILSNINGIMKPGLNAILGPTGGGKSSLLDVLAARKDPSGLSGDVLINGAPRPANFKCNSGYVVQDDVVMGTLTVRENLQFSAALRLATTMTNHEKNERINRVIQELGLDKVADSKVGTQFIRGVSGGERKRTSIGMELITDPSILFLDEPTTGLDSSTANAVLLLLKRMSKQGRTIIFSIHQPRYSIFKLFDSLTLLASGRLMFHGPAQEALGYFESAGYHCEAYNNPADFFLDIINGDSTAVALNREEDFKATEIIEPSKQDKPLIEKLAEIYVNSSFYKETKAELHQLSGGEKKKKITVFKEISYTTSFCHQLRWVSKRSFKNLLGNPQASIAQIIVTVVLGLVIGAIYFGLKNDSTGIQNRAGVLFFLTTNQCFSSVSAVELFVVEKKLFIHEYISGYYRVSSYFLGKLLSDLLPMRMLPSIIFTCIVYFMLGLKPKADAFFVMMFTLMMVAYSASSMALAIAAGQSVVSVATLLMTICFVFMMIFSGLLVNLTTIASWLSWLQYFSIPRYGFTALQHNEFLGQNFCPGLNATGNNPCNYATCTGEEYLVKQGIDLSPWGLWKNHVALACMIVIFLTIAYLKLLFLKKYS
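Assay system – ABCG2 IgMXP3 and barcoded ABCB1 CCRF-Adr cell mix · Input – 3 million cells/mL in well · Reagent – JC-1 fluorescent substrate · Compound – single test compound dose, 6.6 µM final · Timing – 10 min exposure at 25 °C with rotation, no wash · Detection – flow cytometry of retained JC-1 fluorescence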
PMI act satM6P = human PMI activators, high substrate, primary screen, biochemical, fluorescence intensity, near-saturating mannose 6-phosphate | coupled PMI enzyme assay, resazurin fluorescence, 20 min; hits give high values; 1 = untreated enzyme, 0 = substrate-free blank | Mannose-6-phosphate isomerase (Homo sapiens), P34949 | activation factor at 20 µM | actives 0.34% (n = 190,000) | AID 1216, 2008;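 active = activation factor of 2 or more at 20 µM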
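Test system: human PMI in coupled enzyme assay; Input: PMI at 15 ng/mL final; Medium: HEPES buffer, pH 7.4; Schedule: 20 min incubation at room temperature; Technique: resorufin fluorescence at Ex 544/Em 590 nm; Compound: 20 µM single dose; Probe or stimulus: Near-saturating mannose-6-phosphate, 1.0 mM.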
ROMK retest = ROMK channel modulator hit retest, confirmation, cell-based, thallium flux, duplicate, resupplied hits; fluorescence ratio; hits give low values; shares compounds with ROMK primary; actives 54% (n = 3,000); normalized thallium flux (F/F0 slope) at 10 µM; AID 1917, 2009;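 active = Flux at 10 µM at least 3 SD below or above vehicle control mean in one or both replicates; inconclusive = no clear call, values can overlap the other calls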
Numbers stand for hits; n = inactive; u = inconclusive; x = no result given.

SMILES | ABCB1 inh | PMI activator | ROMK primary | Cl transport mod | ABCG2 inh | PMI act satM6P | ROMK retest
CN(C(=O)COC(=O)COc1ccc(Cl)cc1)C1CCCCC1 | n | n | x | n | n | n | n
CCOC(=O)c1cnc2c(C(=O)OC)cccc2c1NCc1cccnc1 | n | n | n | n | n | n | x
COc1ccc(C(C)C)cc1S(=O)(=O)n1ccnc1C | n | n | n | n | n | n | x
Cc1nn(Cc2ccccc2)c(Cl)c1/C=C1\NC(=S)NC1=O | n | n | n | n | n | n | x
CC1=C(C#N)c2nc(N)c(C#N)c(C)c2/C1=C\c1ccc(C)cc1 | n | n | x | n | n | n | 0.043
COc1ccccc1Nc1nc(N)nc(CSC(=S)N2CCCCC2)n1 | x | x | x | n | x | x | x
Cc1ccc(OCC(=O)NNC(=O)C2CCCO2)c(C)c1 (configuration not stated) | n | n | n | n | n | n | x
Clc1cccc(-c2cc3nc4c(c(N5CCOCC5)n3n2)CCCC4)c1 | n | n | -3.9 | n | n | n | 0.064
NNC(=O)/C=C/c1ccc(Cl)cc1Cl | n | n | 2.3 | n | n | n | n
Cn1c(=O)c2[nH]c(N=Nc3ccc(N)cc3N)nc2n(C)c1=O | x | x | x | n | x | x | x
CC12CC3(C)CC(C)(C1)CC(C(=O)NC(=S)NC(C)(C)C)(C2)C3 | n | n | 2.5 | n | n | n | u
CN(C)CC/C=C1\c2ccccc2COc2ccccc21 | n | n | x | n | n | n | x
N#C/C(=C\c1ccccc1)c1nc2ncccc2[nH]1 | n | n | -2.5 | n | n | n | 0.053
Cc1nc(SCC(=O)Nc2ccc3c(c2)OCO3)c(C#N)c2c1CCCC2 | n | n | n | x | n | n | x
Cc1noc(C)c1CSCC(=O)N1CCN(c2ccc([N+](=O)[O-])cc2)CC1 | n | n | -4.3 | n | n | n | 0.042
CC(=O)NN1C(=O)/C(=C\c2ccc(Br)o2)SC1=S | n | n | -4.14 | n | n | n | 0.0551
O=C(COC(=O)c1cc[n+]([O-])cc1)Nc1ccc(F)c([N+](=O)[O-])c1 | n | n | n | n | n | n | x
CCCC(c1nnnn1Cc1ccc(F)cc1)N1CCN(C2CCCCC2)CC1 (configuration not stated) | n | n | x | n | n | n | 0.052
O=C(Nc1cccc(Cl)c1)Nc1csc([N+](=O)[O-])c1 | x | x | x | n | x | x | x
Cc1nonc1OCCCNc1ccc([N+](=O)[O-])cc1Cl | n | n | n | n | n | n | x
CCC(C)NC(=O)Cn1c(=O)n(CCCCC(=O)NCc2ccco2)c(=O)c2ccccc21 (configuration not stated) | n | n | n | n | n | n | x
O=C(COc1ccccc1)c1cn(CC(=O)N2CCCC2)c2ccccc12 | n | n | n | n | n | n | x
CN(Cc1ccccc1)c1ccc2nnc(-c3ccccc3)n2n1 | n | n | -3.7 | n | n | n | 0.065
CCOC(=O)C1(CC2CCCCO2)CCN(Cc2cc3ccccc3[nH]2)CC1 (configuration not stated) | n | x | x | n | n | x | x
COc1ccc(C2CC(=O)Oc3c(C(CCN4CCCC(C)C4)c4ccc(N(C)C)cc4)c(OC)cc(OC)c32)cc1 (configuration not stated) | x | x | x | n | x | x | 0.059
SMILES | ABCB1 inh | PMI activator | ROMK primary | Cl transport mod | ABCG2 inh | PMI act satM6P | ROMK retest
CCOC(=O)Cc1ccc(NC(=O)c2cccc([N+](=O)[O-])c2)cc1 | n | n | n | n | n | n | x
N#C/C(=C/c1ccc2c(c1)OCO2)C(=O)Nc1ccc(O)cc1 | n | n | n | n | n | n | x
COCCn1c(N)c(Sc2ccc([N+](=O)[O-])cc2)c(=O)[nH]c1=O | n | n | x | n | n | n | x
Cc1c(C(=O)/C=C/N(C)C)nnn1-c1ccc(Cl)cc1C#N | x | x | x | n | x | x | x
COCCNC(=O)c1cc(-c2ccc3c(c2)OCO3)on1 | n | n | x | n | n | n | n
CCN(CC)c1ccc(/C=C2/C(=O)ON=C2C)cc1 | n | n | -5.7 | n | n | n | 0.036
COc1ccc(NC(=O)c2ccc(S(=O)(=O)C(F)F)cc2)c(OC)c1 | n | n | n | n | n | n | x
Cc1ccc(OCC(O)CN2CCN(CC(O)COC(C)C)CC2)c(C(C)(C)C)c1 (configuration not stated) | n | n | -3.7 | n | n | n | 0.062
O=C(Nc1ccc(F)cc1)N1CCc2ccccc2C1 | n | n | n | x | n | n | x
CC(NCCC(c1ccccc1)c1ccccc1)c1ccccc1 (configuration not stated) | n | n | -6.2 | n | n | n | 0.046
Cc1ccc(C)c(NC(=S)NNC(=O)c2ccc(Br)o2)c1 | n | n | x | x | n | n | x
COc1cc(CN2CCN(C(=O)CC(C)C)CC2)cc(OC)c1OC | n | n | x | n | n | n | n
O=C(O)Cc1cc(I)c(Oc2ccc(O)c(I)c2)c(I)c1 | n | n | x | n | n | n | 0.12
CCOC(=O)c1c(NC(=S)Nc2ccccc2)sc2c1CCN(CCc1ccccc1)C2 | n | n | x | n | n | n | 0.061
Cc1ccc(-c2nc(CSCC(=O)NCCN3CCN(Cc4ccccc4)CC3)c(C)o2)cc1 | n | n | -3.7 | n | n | n | u
CCC(C)(C)NC(=O)C(c1cccc(OC)c1OC)N(CCC(C)C)C(=O)CCC(=O)Nc1cc(C)on1 (configuration not stated) | n | n | -2.5 | n | n | n | 0.063
CC1(C)CC(Nc2ccc(C(F)(F)F)cc2[N+](=O)[O-])CC(C)(C)N1 | n | n | -2.6 | n | n | n | 0.055
COC(=O)C1C(c2ccccc2)C(C(=O)O)C1c1ccccc1 (configuration not stated) | n | n | n | n | n | n | n
Cc1ccccc1NC(=O)c1sc(NC(=O)COc2ccccc2)c(C#N)c1C | n | n | x | n | n | n | x
S=C1NC(c2ccccc2)=NCN1c1ccc(Cl)cc1 | n | n | n | n | n | n | x
COc1ccc(N2C(=O)CC2(/C=C/c2ccccc2OC)C(=O)NC2CCCC2)cc1 (configuration not stated) | n | n | -4.7 | n | n | n | 0.0537

From PubChem
